Reference: ChEMBL document CHEMBL3875155, “New (arylalkyl)azole derivatives showing anticonvulsant effects could have VGSC and/or GABAAR affinity according to molecular modeling studies” (Eur J Med Chem, 2016)
Calls of active or inactive are those of the source. The rule behind the calls is not given here.

What was measured:
Mus musculus [1] = assay: Anticonvulsant activity in Swiss albino mouse assessed as protection against maximal electroshock-induced seizures at 300 mg/kg, ip after 4 hrs; format: functional, organism-based
Summary of the method: (§1)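 Compound suspended in PEG 400 and given i.p. at 30, 100 or 300 mg/kg, 0.5 or 4 h before testing. Saline (0.9%) applied to the corneas, then 60 Hz alternating current for 0.2 s through corneal electrodes. A mouse counts as protected if hind limb tonic extension stays under 90°. PEG-only placebo mice serve as negative control. Scored as number protected/number tested.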

Mus musculus [2] = assay: Neurotoxicity in Swiss albino mouse at 30 mg/kg, ip after 0.5 hrs by rotarod test; format: toxicity, organism-based; details: in vivo
Summary of the method: (§2)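 Rotarod turning at 6 rpm, run after i.p. dosing of PEG 400 suspension (30, 100 or 300 mg/kg; 0.5 or 4 h). Falling off three times within 1 min marks a mouse as neurotoxic. Placebo (PEG) mice serve as control. Scored as number failing/number tested.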

Mus musculus [3] = assay: Neurotoxicity in Swiss albino mouse at 100 mg/kg, ip after 0.5 hrs by rotarod test; format: toxicity, organism-based; details: in vivo; summary of the method: as §2
Mus musculus [4] = assay: Neurotoxicity in Swiss albino mouse at 300 mg/kg, ip after 0.5 hrs by rotarod test; format: toxicity, organism-based; details: in vivo; summary of the method: as §2
Mus musculus [5] = assay: Neurotoxicity in Swiss albino mouse at 30 mg/kg, ip after 4 hrs by rotarod test; format: toxicity, organism-based; details: in vivo; summary of the method: as §2
Mus musculus [6] = assay: Neurotoxicity in Swiss albino mouse at 100 mg/kg, ip after 4 hrs by rotarod test; format: toxicity, organism-based; details: in vivo; summary of the method: as §2
Mus musculus [7] = assay: Neurotoxicity in Swiss albino mouse at 300 mg/kg, ip after 4 hrs by rotarod test; format: toxicity, organism-based; details: in vivo; summary of the method: as §2
Mus musculus [8] = assay: Anticonvulsant activity in Swiss albino mouse assessed as protection against subcutaneously injected metrazol induced seizures at 300 mg/kg, ip after 4 hrs; format: functional, organism-based
Summary of the method: (§3)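 Test compounds were given i.p. as PEG 400 suspensions at 30, 100 or 300 mg/kg, 0.5 or 4 h ahead. Metrazol 85 mg/kg is injected s.c. in the neck midline, and mice are watched for 30 min. A mouse counts as protected if it has no clonic spasm episode (about 3–5 s) of the limbs, jaws or vibrissae. PEG placebo serves as negative control. Scored as number protected/number tested.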

Mus musculus [9] = assay: Anticonvulsant activity in Swiss albino mouse assessed as protection against maximal electroshock-induced seizures at 30 mg/kg, ip after 0.5 hrs; format: functional, organism-based; summary of the method: as §1
Mus musculus [10] = assay: Anticonvulsant activity in Swiss albino mouse assessed as protection against maximal electroshock-induced seizures at 100 mg/kg, ip after 0.5 hrs; format: functional, organism-based; summary of the method: as §1
Mus musculus [11] = assay: Anticonvulsant activity in Swiss albino mouse assessed as protection against maximal electroshock-induced seizures at 300 mg/kg, ip after 0.5 hrs; format: functional, organism-based; summary of the method: as §1
Mus musculus [12] = assay: Anticonvulsant activity in Swiss albino mouse assessed as protection against maximal electroshock-induced seizures at 30 mg/kg, ip after 4 hrs; format: functional, organism-based; summary of the method: as §1
Mus musculus [13] = assay: Anticonvulsant activity in Swiss albino mouse assessed as protection against maximal electroshock-induced seizures at 100 mg/kg, ip after 4 hrs; format: functional, organism-based; summary of the method: as §1
Mus musculus [14] = assay: Anticonvulsant activity in Swiss albino mouse assessed as protection against subcutaneously injected metrazol induced seizures at 300 mg/kg, ip after 0.5 hrs; format: functional, organism-based; summary of the method: as §3
Mus musculus [15] = assay: Anticonvulsant activity in Swiss albino mouse assessed as protection against subcutaneously injected metrazol induced seizures at 100 mg/kg, ip after 4 hrs; format: functional, organism-based; summary of the method: as §3
Mus musculus [16] = assay: Anticonvulsant activity in Swiss albino mouse assessed as protection against subcutaneously injected metrazol induced seizures at 30 mg/kg, ip after 4 hrs; format: functional, organism-based; summary of the method: as §3

Structure (SMILES) | Activity (Mus musculus [1]) | Activity (Mus musculus [2]) | Activity (Mus musculus [3]) | Activity (Mus musculus [4]) | Activity (Mus musculus [5]) | Activity (Mus musculus [6]) | Activity (Mus musculus [7]) | Activity (Mus musculus [8]) | Activity (Mus musculus [9]) | Activity (Mus musculus [10]) | Activity (Mus musculus [11]) | Activity (Mus musculus [12]) | Activity (Mus musculus [13]) | Activity (Mus musculus [14]) | Activity (Mus musculus [15]) | Activity (Mus musculus [16])
CC(C)C(=O)O/N=C(\Cn1cncn1)c1ccc2ccccc2c1.Cl | Active | Non-Toxic | Non-Toxic | Non-Toxic | Non-Toxic | Non-Toxic | Non-Toxic | – | – | – | – | – | – | – | – | –
Cl.O=C(Cc1ccccc1)O/N=C(\Cn1cncn1)c1ccc2ccccc2c1 | – | Non-Toxic | Non-Toxic | Non-Toxic | Non-Toxic | Non-Toxic | Non-Toxic | – | – | – | – | – | – | – | – | –
CCCC(CCC)C(=O)O/N=C(\Cn1cncn1)c1ccc2ccccc2c1.Cl | Active | Non-Toxic | Non-Toxic | Non-Toxic | Non-Toxic | Non-Toxic | Non-Toxic | Active | – | – | – | – | – | – | – | –
O=C1NC(=O)C(c2ccccc2)(c2ccccc2)N1 [PHENYTOIN] | Active | Non-Toxic | Non-Toxic | Toxic | Non-Toxic | Toxic | Toxic | – | Active | Active | Active | Active | Active | – | – | –
NC(=O)N1c2ccccc2C=Cc2ccccc21 [CARBAMAZEPINE] | Active | Non-Toxic | Non-Toxic | Toxic | Non-Toxic | Non-Toxic | Non-Toxic | Active | Active | Active | Active | – | Active | Active | Active | –
O=C(/C=C/c1ccccc1)O/N=C(\Cn1cncn1)c1ccc2ccccc2c1 | – | Non-Toxic | Non-Toxic | Non-Toxic | Non-Toxic | Non-Toxic | Non-Toxic | – | – | – | – | – | – | – | – | –
CC(C)(C)C(=O)O/N=C(\Cn1cncn1)c1ccc2ccccc2c1 | – | Non-Toxic | Non-Toxic | Non-Toxic | Non-Toxic | Non-Toxic | Non-Toxic | – | – | – | – | – | – | – | – | –
CCCC(C)C(=O)O/N=C(\Cn1cncn1)c1ccc2ccccc2c1.Cl (configuration not stated) | – | Non-Toxic | Non-Toxic | Non-Toxic | Non-Toxic | Non-Toxic | Non-Toxic | – | – | – | Active | – | – | – | – | –
CC(C)CC(=O)O/N=C(\Cn1cncn1)c1ccc2ccccc2c1.Cl | – | Non-Toxic | Non-Toxic | Non-Toxic | Non-Toxic | Non-Toxic | Non-Toxic | Active | – | – | Active | – | Active | Active | Active | Active
CCC(C)C(=O)O/N=C(\Cn1cncn1)c1ccc2ccccc2c1 (configuration not stated) | – | Non-Toxic | Non-Toxic | Non-Toxic | Non-Toxic | Non-Toxic | Non-Toxic | Active | – | Active | Active | – | – | – | – | –
CCCC(=O)O/N=C(\Cn1cncn1)c1ccc2ccccc2c1 | Active | Non-Toxic | Non-Toxic | Non-Toxic | Non-Toxic | Non-Toxic | Non-Toxic | – | – | – | – | – | – | – | – | –
CCC(=O)O/N=C(\Cn1cncn1)c1ccc2ccccc2c1.Cl | – | Non-Toxic | Non-Toxic | Non-Toxic | Non-Toxic | Non-Toxic | Non-Toxic | – | – | – | – | – | – | – | – | –
CCC(C)CC(=O)O/N=C(\Cn1cncn1)c1ccc2ccccc2c1.Cl (configuration not stated) | Active | Non-Toxic | Non-Toxic | Non-Toxic | Non-Toxic | Non-Toxic | Non-Toxic | Active | – | Active | – | – | – | – | – | –
CCCCC(=O)O/N=C(\Cn1cncn1)c1ccc2ccccc2c1.Cl | – | Non-Toxic | Non-Toxic | Non-Toxic | Non-Toxic | Non-Toxic | Non-Toxic | – | – | – | Active | – | – | – | – | –
O=C(O/N=C(\Cn1cncn1)c1ccc2ccccc2c1)C1CCCCC1 | – | Non-Toxic | Non-Toxic | Non-Toxic | Non-Toxic | Non-Toxic | Non-Toxic | – | – | – | Active | – | – | – | – | –
CC(C)CCC(=O)O/N=C(\Cn1cncn1)c1ccc2ccccc2c1.Cl | – | Non-Toxic | Non-Toxic | Non-Toxic | Non-Toxic | Non-Toxic | Non-Toxic | Active | – | Active | Active | – | – | – | – | –
